Experimental findings from ChEMBL document CHEMBL1156875, “Anti-influenza drug discovery: structure-activity relationship and mechanistic insight into novel angelicin derivatives” (J Med Chem, 2010) are described below.

The test system of data set [1] is Influenza A virus. Description: Antiviral activity against human influenza A virus A/WSN/33 (H1N1) in MDCK cells assessed as reduction of virus-induced cytopathic effect. In kind it is functional, organism-based. Conditions: A/WSN/1933(H1N1). In a few lines: (§1)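 MDCK cells (1.1 × 10^5 cells/mL in DMEM + 10% FBS) grown 24-30 h at 37 C to about 90% confluency. Virus (100 TCID50) premixed with serially diluted compound, adsorbed 1 h at 37 C. Overlay of serum-free DMEM with trypsin 2.5 μg/mL and 0.1% DMSO, then 72 h at 37 C. Formaldehyde fixation, crystal violet stain, A570. IC50 = 50% CPE reduction versus virus control. Triplicate, at least two runs.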

Data set [2] concerns Influenza A virus. Description: Antiviral activity against human influenza A virus A/TW/141/04 (H1N1) in MDCK cells assessed as reduction of virus-induced cytopathic effect. It is filed as functional, organism-based. In a few lines: as §1
The subject of data set [3] is Influenza A virus. Description: Antiviral activity against human influenza A virus A/TW/3446/04 (H3N2) in MDCK cells assessed as reduction of virus-induced cytopathic effect. In kind it is functional, organism-based. In a few lines: as §1
Data set [4] deals with Influenza B virus. The data set is described as follows: Antiviral activity against human influenza B virus B/TW/710/05 in MDCK cells assessed as reduction of virus-induced cytopathic. In kind it is functional, organism-based. Conditions: B/TW/710/05, MDCK. In a few lines:
as §1

Data set [5] has as its system Influenza B virus. The data set is described as follows: Antiviral activity against human influenza B virus B/TW/70325/05 in MDCK cells assessed as reduction of virus-induced cytopathic. Conditions: B/TW/70325/05, MDCK. It is filed as functional, organism-based. In a few lines:
as §1

In data set [6] the test system is Influenza B virus. Description: Antiviral activity against human influenza B virus B/TW/99/07 in MDCK cells assessed as reduction of virus-induced cytopathic. Conditions: B/TW/99/07, MDCK. In kind it is functional, organism-based. In a few lines: as §1
Data set [7] deals with Influenza A virus. Description: Antiviral activity against human influenza A virus A/WSN/33 (H1N1) in MDCK cells assessed as reduction of M1 protein by immunofluorescence microscopic analysis. Conditions: A/WSN/1933(H1N1). It is filed as functional, organism-based. The essentials: (§2)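 Influenza-infected MDCK cells examined by immunofluorescence microscopy with anti-dsRNA, anti-NP and anti-M1 antibodies to visualise viral RNA and proteins.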

Data set [8] relates to Influenza A virus. The data set is described as follows: Antiviral activity against human influenza A virus A/WSN/33 (H1N1) in MDCK cells assessed as reduction of plaque formation at 20 nM. It is filed as functional, A/WSN/1933(H1N1). Details: scale not given: the % may be the effect or the level left. In a few lines:
(§3)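 Six-well MDCK monolayers (5.5 × 10^5 cells/well, overnight) infected with about 125 PFU/well of A/WSN/33 with or without compound, adsorbed 1 h at 37 C, then washed with HBSS. Agarose 0.3% overlay in trypsin-containing serum-free medium carrying the same compound level, 48 h at 37 C, 5% CO2. Fixed, crystal violet stained, plaques counted relative to virus control.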

Data set [9] deals with Influenza A virus. Description: Antiviral activity against human influenza A virus A/WSN/33 (H1N1) in MDCK cells assessed as reduction of plaque formation at 100 nM. It is filed as functional, organism-based. Conditions: A/WSN/1933(H1N1). In a few lines:
as §3

Data set [10] in a line: Cytotoxicity against MDCK cells after 72 hrs. In kind it is cell-based, Canis lupus familiaris. Conditions: dog. The essentials:
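Uninfected MDCK monolayers (seeded at 1.1 × 10^5 cells/mL, grown 24-30 h to about 90% confluency) exposed to graded compound concentrations for 72 h at 37 C. Read by formaldehyde fixation, 0.1% crystal violet staining and absorbance at 570 nm. CC50 = concentration reducing viability to 50% of control. Triplicate, repeated at least twice.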

Data set [11] deals with Influenza A virus. Description: Antiviral activity against human influenza A virus A/WSN/33 (H1N1) in MDCK cells assessed as prevention of progeny formation up to 4 hrs by time-of-addition study. In kind it is functional, organism-based. Conditions: A/WSN/1933(H1N1). In a few lines: (§4)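 MDCK (2.4 × 10^5 cells/well, six-well) infected at MOI 0.001 on ice for 1 h, washed, fresh medium set as 0 h pi. Compound at 1 μM present only during −1 to 0, 0-2, 2-4, 4-6 or 6-8 h, then washed off. Incubated in fresh medium to 12 h pi; supernatant virus yield titrated by plaque assay.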

For data set [12], the system named is Influenza A virus. Description: Antiviral activity against human influenza A virus A/WSN/33 (H1N1) in MDCK cells assessed as prevention of progeny formation after 4 to 8 hrs by time-of-addition study. In kind it is functional, organism-based. Conditions: A/WSN/1933(H1N1). In a few lines: as §4
Data set [13] has as its system Influenza A virus. Description: Antiviral activity against human influenza A virus A/WSN/33 (H1N1) assessed as inhibition of guinea pig red blood cells at 25 uM by hemagglutinination inhibition assay. Conditions: A/WSN/1933(H1N1). It is filed as functional, organism-based. In a few lines: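 Hemagglutination inhibition format: A/WSN/33 attachment to guinea pig red blood cells tested with compound at 25 μM.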

Data set [14] deals with Influenza A virus. Description: Antiviral activity against human influenza A virus A/WSN/33 (H1N1) in MDCK cells assessed as reduction of dsRNA by immunofluorescence microscopic analysis. In kind it is functional, organism-based. Conditions: A/WSN/1933(H1N1). The essentials:
as §2

Data set [15] concerns Influenza A virus. Description: Antiviral activity against human influenza A virus A/WSN/33 (H1N1) in MDCK cells assessed as reduction of NP protein by immunofluorescence microscopic analysis. It is filed as functional, organism-based. Conditions: A/WSN/1933(H1N1). In a few lines: as §2

Activity calls are given as the source filed them. The rule behind the calls is not given here. Some results are limits rather than exact numbers.

On to `CC(=O)N[C@H]1[C@H]([C@H](O)[C@H](O)CO)OC(C(=O)O)=C[C@@H]1NC(=N)N` [ZANAMIVIR], for which the IC50 in the data set on Influenza A virus [1] was found to be 60 nM; in the data set with Influenza A virus [2] it was 350 nM; in the data set with Influenza A virus [3], 30 nM; with Influenza B virus [4], 30 nM; in the data set on Influenza B virus [5] it was 20 nM; in the data set with Influenza B virus [6], 100 nM.
Turning to `Cc1cc(=O)oc2c1ccc1oc(C(=O)c3cccs3)c(-c3ccccc3)c12`, the outcome with Influenza A virus [7], in the data set with Influenza A virus [9], in the data set on Influenza A virus [11], in the data set with Influenza A virus [14] and with Influenza A virus [15] was Active. Further, the concentration for half-maximal inhibition (IC50) with Influenza A virus [1] worked out at 70 nM; with Influenza A virus [2], 90 nM; with Influenza A virus [3] it was 150 nM; in the data set with Influenza B virus [4] it was 90 nM; with Influenza B virus [5], 90 nM; with Influenza B virus [6], 40 nM. In addition, the Activity with Influenza A virus [8] came to 50%. The CC50 at 72 h in [10] was greater than 25000 nM. In addition, the outcome with Influenza A virus [12] and in the data set with Influenza A virus [13] was inactive.
Consider `CCCOc1cccc(C(=O)c2oc3ccc4c(C)cc(=O)oc4c3c2-c2ccccc2)c1`, for which the IC50 in the data set on Influenza A virus [1] worked out at 150 nM. In [10], this compound displayed a CC50 at 72 h greater than 25000 nM.
On to `O=C(c1ccccc1)c1oc2ccccc2c1-c1ccccc1`, for which, in the data set with Influenza A virus [1], the IC50 was greater than 25000 nM. The CC50 at 72 h in data set [10] is 5270 nM.
Regarding `Cc1cc(=O)oc2c1ccc1oc(C(=O)c3ccccc3)c(-c3ccc(Br)cc3)c12`, the IC50 in the data set with Influenza A virus [1] was 460 nM. Further, in data set [10], the CC50 at 72 h was greater than 25000 nM.
Turning to `Cc1cc(=O)oc2c1ccc1oc(C(=O)c3ccsc3)c(-c3ccccc3)c12`, the IC50 in the data set on Influenza A virus [1] turned out to be 150 nM. The CC50 at 72 h in data set [10] was greater than 25000 nM.
With `Cc1cccc(-c2c(C(=O)c3ccccc3)oc3ccc4c(C)cc(=O)oc4c23)c1`, the IC50 in the data set with Influenza A virus [1] came out at 100 nM. In addition, the CC50 at 72 h in data set [10] was greater than 25000 nM.
Turning to `Cc1cc(=O)oc2c1ccc1oc(C(=O)c3ccccc3)c(-c3cc(Br)cc(Br)c3)c12`, the IC50 with Influenza A virus [1] was 100 nM. In data set [10], this compound had a CC50 at 72 h greater than 25000 nM.
With `Cc1cc(=O)oc2c1ccc1oc(-c3ccccc3)c(-c3ccccc3)c12`, in the data set on Influenza A virus [1], the IC50 was greater than 25000 nM. The compound also came in with a CC50 at 72 h in data set [10] greater than 25000 nM.
Consider `CCCCOc1cccc(C(=O)c2oc3ccc4c(C)cc(=O)oc4c3c2-c2ccccc2)c1`, for which the IC50 with Influenza A virus [1] turned out to be 80 nM. For the same compound, in data set [10], the CC50 at 72 h was greater than 25000 nM.
With `Cc1cc(=O)oc2c1ccc1oc(C(=O)c3ccccc3)c(-c3ccc4ccccc4c3)c12`, the IC50 in the data set on Influenza A virus [1] was determined as 1910 nM. In addition, the CC50 at 72 h in data set [10] is greater than 25000 nM.
As to `Cc1cc(=O)oc2c1ccc1oc(C(=O)c3ccccc3)c(-c3ccco3)c12`, the IC50 in the data set on Influenza A virus [1] was found to be 650 nM. The same compound gave a CC50 at 72 h in data set [10] greater than 25000 nM.
In the same order, the values of `COc1ccccc1C(=O)c1oc2ccc3c(C)cc(=O)oc3c2c1-c1ccccc1` are 640 nM and greater than 25000 nM.
As to `Cc1cc2ccc3oc(C(=O)c4ccccc4)c(-c4ccccc4)c3c2oc1=O`, in the data set on Influenza A virus [1], the IC50 turned out to be 2790 nM. For the same compound, the CC50 at 72 h in data set [10] was greater than 25000 nM.
For the compound `Cc1c(C)c2ccc3oc(C(=O)c4ccccc4)c(-c4ccccc4)c3c2oc1=O`, the IC50 in the data set on Influenza A virus [1] turned out to be 290 nM. This compound also had a CC50 at 72 h in data set [10] greater than 25000 nM.
In the case of `COc1ccc(C(=O)c2oc3ccc4c(C)cc(=O)oc4c3c2-c2ccccc2)cc1`, the 50% inhibitory concentration (IC50) in the data set on Influenza A virus [1] was 1670 nM. This compound yielded a CC50 at 72 h in [10] greater than 25000 nM.
As for `Cc1cc(=O)oc2c1ccc1oc(C(=O)c3cccc([N+](=O)[O-])c3)c(-c3ccccc3)c12`, the IC50 in the data set on Influenza A virus [1] was found to be 1710 nM. Moreover, the CC50 at 72 h in [10] is greater than 25000 nM.
Turning to `Cc1cc(=O)oc2c1ccc1oc(C(=O)c3ccccc3)c(-c3ccc([N+](=O)[O-])cc3)c12`, the IC50 in the data set with Influenza A virus [1] was found to be 760 nM. The CC50 at 72 h in data set [10] is greater than 25000 nM.
Turning to `Cc1cc(=O)oc2c1ccc1oc(C(=O)c3ccccc3)c(-c3cccs3)c12`, the IC50 with Influenza A virus [1] worked out at 150 nM. The compound further came in with a CC50 at 72 h in data set [10] greater than 25000 nM.
